Screening data deposited in PubChem by Broad Institute.
A selection: hits, their analogues and other compounds. The true share with any hit is near 2.4%.
CASP6 VEID inh: caspase-6 (human) enzyme inhibition. P55212. purified caspase-6, Z-VEID-R110 cleavage fluorescence. inhibition, % at 12.5 µM. 350,000 tested, 0.53% active;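 active means mean inhibition across replicates at least about 35%, with every replicate also reaching that limit, limit read from the data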;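 further: 0% = median of neutral control wells and 100% = no fluorescence left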
Target sequence (P55212 24-179 limits assumed): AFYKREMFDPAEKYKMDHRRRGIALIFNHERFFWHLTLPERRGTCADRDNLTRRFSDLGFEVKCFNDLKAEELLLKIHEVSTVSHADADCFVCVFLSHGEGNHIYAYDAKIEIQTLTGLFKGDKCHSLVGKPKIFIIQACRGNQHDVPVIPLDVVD
Target sequence (P55212 194-293 limits assumed): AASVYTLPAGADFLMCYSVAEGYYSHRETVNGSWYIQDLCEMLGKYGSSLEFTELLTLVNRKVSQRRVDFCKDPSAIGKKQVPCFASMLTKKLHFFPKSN
Ecoli rRNA inh: inhibitors of bacterial rRNA selective over humanized ribosomes; E. coli WT GFP vs humanized-ribosome RFP mutants, fluorescence, 24 h; active compounds read low; DMSO median 0, no signal -100; GFP signal change (wild-type ribosome), % (test concentration not listed); 350,000 tested, 1.6% active;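 active means significant combined selectivity score with lowered wild-type GFP, culture density cut under 30%, mutant RFP and density less affected; inactive means any of these conditions unmet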
ARNT TACC3 PPI: ARNT/TACC3 interaction disruption; AlphaScreen His-ARNT PAS-B/GST-TACC3 binding, luminescence; TACC3 fragment carries E629A point mutation; inhibition, % at 9.99 µM; 390,000 tested, 0.66% active; AID 623870;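 active means mean inhibition of replicates at least 50% and at least half of replicates each reaching 50%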;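 further: 0% = complete ARNT plus TACC3 wells and 100% = ARNT alone without TACC3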
ERAP1 inh: inhibitors of human ERAP1 aminopeptidase. 340,000 tested, 0.15% active. recombinant ERAP1, Leu-AMC fluorescence, 60 min. Q9NZ08. inhibition, % at 10.7 µM;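 active means mean replicate inhibition of at least 30%, or all replicates individually reaching that 30% level; inactive means mean below 30% and not every replicate reaching it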;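 further: 0% = neutral control wells and 100% = L-leucinethiol positive control wells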
S100A4 inh HTS: blocks human S100A4 binding to myosin IIA peptide; S100A4/TAMRA-MyoIIA peptide fluorescence polarization; inhibition, % at 10.7 µM; AID 652163; 360,000 tested, 0.14% active; P26447;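 active means mean inhibition of at least 70% across replicates, with every replicate also reaching that level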
Target sequence (P26447 whole entry, looked up): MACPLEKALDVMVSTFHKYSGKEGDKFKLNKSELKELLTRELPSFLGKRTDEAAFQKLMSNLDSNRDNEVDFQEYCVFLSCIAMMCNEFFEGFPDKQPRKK
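Assay system: human S100A4 monomer with TAMRA-labelled myosin IIA peptide / Buffer or medium: Calcium-containing HEPES buffer, pH 7.2 / Reagent: TAMRA-labelled myosin IIA heavy-chain peptide probe, 5 nM / Compound: one dose per compound / Timing: polarization read 5 min after assay mix addition, stable 5–60 min / Benchmarks: neutral control DMSO, positive control TFP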
PGC1a acetyl inh: lowers PGC1a acetylation signal in U2OS cells; 350,000 tested, 0.17% active; AID 651687; AlphaScreen anti-acetyl-lysine; with virally co-expressed GCN5 acetyltransferase; inhibition, % at 15.6 µM;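 active means every replicate shows inhibition of at least 40%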;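 further: 0% = neutral control wells and 100% = positive control wells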
* marks the source's active call; other numbers are inactive results; / = no result shown; + = active, no number.

SMILES	CASP6 VEID inh	Ecoli rRNA inh	ARNT TACC3 PPI	ERAP1 inh	S100A4 inh HTS	PGC1a acetyl inh
COc1cc2c(cc1OC)-c1cc(NC3CC3)nc(=O)n1CC2	/	/	53*	/	/	-10
COc1ccc(CSC2=C(C#N)C(=O)NC3(CCCCC3)S2)cc1	6	-28*	/	-2	-10	7
O=C(C[C@H]1CC[C@H]2[C@@H](COC[C@H](O)CN2Cc2cc(F)ccc2F)O1)N[C@H]1CCN(Cc2ccccc2)C1	-16	0	-7	-2	3	-7
CNc1ccc(C=C2C=Cc3ccccc32)cc1	3	-20*	/	2	-4	3
Cc1ccc(S(=O)(=O)N(C)C)cc1NS(=O)(=O)c1ccc(Cl)s1	4	-45*	5	0	28	/
Nc1[nH]c(C(=O)c2ccccc2)c(-c2ccc(Cl)cc2Cl)c1C(=O)c1ccc(Cl)c(Cl)c1	-2	-6	/	18	-6	/
CN1C(=O)c2cc(NC(=O)c3cccc(Cl)c3)ccc2OC[C@@H]2O[C@@H](CC(=O)NC3CCCCC3)CC[C@H]21	/	-7	3	/	/	-5
CCC(=O)N1C[C@@H](C)[C@H](OC)CN(C)C(=O)c2ccc(NC(=O)c3ccccc3)cc2OC[C@@H]1C	2	-2	32	3	-1	-15
O=C1CCc2cc(S(=O)(=O)N3CCCCC3)cc3c2N1CC3	31	1	-7	-2	0	/
Cc1[nH][nH]c(=O)c1C(c1ccc(-c2ccc(Cl)c(C(=O)O)c2)o1)c1c(C)[nH][nH]c1=O	/	18	13	3	-2	39
Cc1cc(N)n(-c2ccc(Oc3ccccc3)c(S(=O)(=O)O)c2)n1	38*	15	-1	4	0	6
N#C[C@H]1[C@H](c2ccc(C#Cc3ccccc3F)cc2)[C@@H](CO)N1C(=O)C1CCCCC1	-2	1	47*	4	-49	-10
O=C(CSc1nnc(-c2ccco2)n1-c1ccccc1)Nc1c(Cl)cc(Cl)cc1C(=O)O	3	9	-4	3	-4	52*
Cn1cnc(CCNC(=O)C[C@H]2CC[C@@H]3[C@H](COC[C@@H](O)CN3C(=O)C3CCCC3)O2)c1	1	4	6	1	-15	1
COc1cccc(CN2CC3(C2)[C@H](c2ccccc2)[C@@H](CO)N3Cc2cccc(OC)c2)c1	/	-6	/	/	/	/
S=C(NCCc1ccccc1)N1CCc2ccccc2C1	8	-22*	/	-2	-18	/
Cc1nc([N+](=O)[O-])cn1CC(O)c1ccc(-c2ccccc2)cc1 (stereo not drawn)	-5	-45*	-3	0	-5	16
CO[C@@H]1CN(C)C(=O)c2cc(NC(=O)C3CCOCC3)ccc2OC[C@H](C)N(Cc2nccs2)C[C@@H]1C	0	-1	-3	0	-9	-4
O=C(C[C@@H]1CC[C@H](NC(=O)c2cnccn2)[C@H](CO)O1)NCc1ccccc1F	3	2	11	0	8	6
Cc1ccc(NC(=O)CSc2nnc(Cc3csc(C)n3)o2)c(C)c1	62*	4	-3	-2	-3	/
COCC(=O)N1CC2(CN[C@@H](CO)c3c2c2ccc(OC)cc2n3C)C1	/	7	/	/	/	-2
C[C@H]1CCCCO[C@H](CN(C)C(=O)Nc2ccc(C(F)(F)F)cc2)[C@@H](C)CN([C@@H](C)CO)C(=O)c2cc(NS(=O)(=O)c3ccccc3)ccc2O1	0	0	21	-6	86*	13
CO[C@H]1CC[C@H]2CCOc3ccc(C#N)cc3C(=O)N(C)C[C@H](C)C(=O)N(C)C[C@H]1O2	6	6	-22	-3	4	/
COc1ccc(NC(=O)N(C)C[C@H]2OCCCC[C@@H](C)Oc3ccc(NS(=O)(=O)c4cn(C)cn4)cc3C(=O)N([C@H](C)CO)C[C@@H]2C)cc1	60*	0	-5	2	4	-9
CN(CCOc1ccc(Cl)c(Cl)c1)Cc1ccccc1	-1	-30*	-14	0	0	8
Cc1ccccc1S(=O)(=O)NNC(=O)C(=O)NNc1ccccn1	/	/	70*	/	/	-4
CO[C@H]1CC[C@@H]2CCOc3ccc(C#N)cc3C(=O)N(C)C[C@@H](C)C(=O)N(C)C[C@@H]1O2	-1	1	-7	-4	-4	/
